Data on 21 compounds can be found in ChEMBL document CHEMBL1152892, “Synthesis and biological evaluation of 3,6-disubstituted [1,2,4]triazolo[3,4-b][1,3,4]thiadiazole derivatives as a novel class of potential anti-tumor agents” (Eur J Med Chem, 2009).

SMILES strings stand for the structures. The source made the active and inactive calls. The calls are words filed in the database; no cut-off is given here.

Assay [1] has as its target Cyclin-dependent kinase 2 (Homo sapiens, UniProt P24941). In words: Inhibition of CDK2/Cyclin A.
Assay [2] can be described thus: Inhibition of CDK4/Cyclin D.
The target in assay [3] is Cyclin-dependent kinase 1/cyclin B1 (Homo sapiens, UniProt P06493). As to the kind of experiment: Inhibition of CDK1/Cyclin B. The format is protein-complex assay.
A further assay has as its system RPMI8266. In words: Cytotoxicity against human […] cells after 48 hrs by sulforhodamine B assay. Type of assay: functional. The method, boiled down: (§1)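 NCI human tumor panel. Cells in RPMI 1640 with 5% FBS and 2 mM L-glutamine, 5000–40,000 cells/well by growth characteristics, 24 h preincubation at 37 °C. Compound added at time zero at five 10-fold dilutions, top concentration agent-dependent. Incubated 48 h (5% CO2, 100% humidity), then sulforhodamine B stain and plate-reader OD. GI50 and TGI are the concentrations giving 50% and total growth inhibition, in µM.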
(In general: Sulforhodamine B stains cellular protein and so reports cell mass.)

A further assay concerns OVCAR-3. As to the kind of experiment: Cytotoxicity against human OVCAR-3 cells after 48 hrs by sulforhodamine B assay. The format is functional. In outline: as §1
The next assay deals with HOP-92. In words: Cytotoxicity against human HOP92 cells after 48 hrs by sulforhodamine B assay. Type of assay: functional. To be noted: HOP-92, 48 h. In outline:
as §1

A further assay relates to HCT-15. In words: Cytotoxicity against human HCT15 cells after 48 hrs by sulforhodamine B assay. The format is functional. In outline: as §1
Assay [4] in a line: Cytotoxicity against human Hs 578T cells after 48 hrs by sulforhodamine B assay. The format is functional. The method, boiled down:
as §1

The test system of assay [5] is MCF7. In words: Antitumor activity against human MCF7 cells assessed as cell growth at 10 uM after 48 hrs by sulforhodamine B assay. Type of assay: functional. As to conditions: MCF7, 48 h, read-out: Activity. In outline:
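NCI primary screen, single concentration 10^-5 M against MCF7, NCI-H460 and SF-268. Cells in RPMI 1640 with 5% FBS and 2 mM L-glutamine, seeded at 5000–40,000 cells/well by cell type, preincubated 24 h at 37 °C. Compound added at time zero, then 48 h incubation (5% CO2, 100% humidity). Growth read by sulforhodamine B optical density, reported as growth percentage.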

In the next assay the test system is SF-268. In words: Cytotoxicity against human SF268 cells after 48 hrs by sulforhodamine B assay. Type of assay: functional. The method, boiled down: as §1
The test system of a further assay is SR. As to the kind of experiment: Cytotoxicity against human SR cells after 48 hrs by sulforhodamine B assay. Type of assay: functional. The method, boiled down:
as §1

For a further assay, the system named is ACHN. As to the kind of experiment: Cytotoxicity against human ACHN cells after 48 hrs by sulforhodamine B assay. Type of assay: functional. The method, boiled down:
as §1

The subject of the next assay is LOX IMVI. As to the kind of experiment: Cytotoxicity against human LOXIMVI cells after 48 hrs by sulforhodamine B assay. The format is functional. In outline: as §1
The test system of the next assay is CAKI-1. In words: Cytotoxicity against human Caki1 cells after 48 hrs by sulforhodamine B assay. Type of assay: functional. The method, boiled down: as §1
For a further assay, the system named is UACC-62. As to the kind of experiment: Cytotoxicity against human UACC62 cells after 48 hrs by sulforhodamine B assay. Type of assay: functional. The method, boiled down: as §1
The subject of the next assay is HOP-62. In words: Cytotoxicity against human HOP62 cells after 48 hrs by sulforhodamine B assay. The format is functional. In outline: as §1
For another assay, the system named is HCC 2998. In words: Cytotoxicity against human HCC2998 cells after 48 hrs by sulforhodamine B assay. The format is functional. In outline: as §1
A further assay relates to TK-10. As to the kind of experiment: Cytotoxicity against human TK10 cells after 48 hrs by sulforhodamine B assay. Type of assay: functional. In outline: as §1
The test system of another assay is SF-539. As to the kind of experiment: Cytotoxicity against human SF539 cells after 48 hrs by sulforhodamine B assay. Type of assay: functional. In outline:
as §1

In assay [6] the test system is HCT-116. In words: Antitumor activity against human HCT116 cells xenografted in nude mouse. The format is functional, cell-based. (In general: A xenograft is tissue or cells of one species grown in another, often human tumour cells in immunodeficient mice.)
The test system of another assay is BT-549. As to the kind of experiment: Cytotoxicity against human BT549 cells after 48 hrs by sulforhodamine B assay. As to conditions: for GI50: BT-549, 48 h. The format is functional. The method, boiled down: as §1
A further assay has as its system SNB-75. As to the kind of experiment: Cytotoxicity against human SNB75 cells after 48 hrs by sulforhodamine B assay. Type of assay: functional. In outline:
as §1

Assay [7] deals with MCF7. As to the kind of experiment: Cytotoxicity against human MCF7 cells after 48 hrs by sulforhodamine B assay. Type of assay: functional. In outline: as §1
In another assay the test system is KM12. In words: Cytotoxicity against human KM12 cells after 48 hrs by sulforhodamine B assay. The format is functional. As to conditions: for GI50: KM12, 48 h. In outline: as §1
A further assay relates to NCI-H322M. In words: Cytotoxicity against human NCI-H322M cells after 48 hrs by sulforhodamine B assay. The format is functional. In outline:
as §1

The next assay deals with A498. As to the kind of experiment: Cytotoxicity against human A498 cells after 48 hrs by sulforhodamine B assay. Type of assay: functional. In outline: as §1
For another assay, the system named is CCRF-CEM. In words: Cytotoxicity against human CCRF-CEM cells after 48 hrs by sulforhodamine B assay. The format is functional. In outline: as §1
In the next assay the test system is NCI-H226. As to the kind of experiment: Cytotoxicity against human NCI-H226 cells after 48 hrs by sulforhodamine B assay. Type of assay: functional. In outline: as §1
A further assay relates to OVCAR-4. In words: Cytotoxicity against human OVCAR4 cells after 48 hrs by sulforhodamine B assay. Type of assay: functional. In outline: as §1
Assay [8] deals with HCT-116. In words: Cytotoxicity against human HCT116 cells after 48 hrs by sulforhodamine B assay. To be noted: HCT-116, 48 h. Type of assay: functional. In outline:
as §1

Cyclin-dependent kinase 1/cyclin B1, sequence (P06493 whole entry): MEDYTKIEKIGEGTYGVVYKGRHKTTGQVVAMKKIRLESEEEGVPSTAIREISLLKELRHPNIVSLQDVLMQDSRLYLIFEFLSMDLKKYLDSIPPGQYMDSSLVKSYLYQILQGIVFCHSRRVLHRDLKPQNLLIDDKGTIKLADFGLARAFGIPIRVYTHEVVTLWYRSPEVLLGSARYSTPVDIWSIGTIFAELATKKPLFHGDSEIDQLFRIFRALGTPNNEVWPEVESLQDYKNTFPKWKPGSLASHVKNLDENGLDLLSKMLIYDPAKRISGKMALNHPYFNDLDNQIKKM
Cyclin-dependent kinase 1/cyclin B1, sequence (P14635 whole entry, further chain): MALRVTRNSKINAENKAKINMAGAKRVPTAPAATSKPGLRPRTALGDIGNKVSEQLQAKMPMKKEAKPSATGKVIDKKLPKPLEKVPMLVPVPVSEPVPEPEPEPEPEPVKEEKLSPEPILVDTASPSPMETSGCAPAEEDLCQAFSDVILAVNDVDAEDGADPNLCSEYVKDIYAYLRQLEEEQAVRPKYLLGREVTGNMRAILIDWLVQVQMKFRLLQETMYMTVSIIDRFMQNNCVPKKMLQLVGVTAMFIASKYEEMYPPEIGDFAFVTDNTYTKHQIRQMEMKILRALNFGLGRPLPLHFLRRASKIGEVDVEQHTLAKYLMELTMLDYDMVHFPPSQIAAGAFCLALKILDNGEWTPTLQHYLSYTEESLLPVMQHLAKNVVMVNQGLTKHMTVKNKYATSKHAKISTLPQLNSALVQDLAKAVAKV

Regarding `CCSc1nn2c(C)nnc2s1`, the figures for the IC50 in [1], in [2] and in [3] were 11 µM, 14 µM and over 120 µM, respectively.
With `Clc1ccc(OCc2nnc3sc(SCc4ccccc4)nn23)cc1`, the IC50 (usually the concentration that gives 50% inhibition) in assay [1] was over 28 µM; in assay [2] it was 37 µM; in assay [3] it was over 120 µM.
For the compound `CCSc1nn2c(Cc3ccccc3)nnc2s1`, the half-inhibitory concentration (IC50) is 24 µM in [1], over 48 µM in [2] and over 120 µM in assay [3].
The like results for `c1ccc(Cc2nnc3sc(SSc4nn5c(Cc6ccccc6)nnc5s4)nn23)cc1` were, in that order, 15 µM, 25 µM and 5.3 µM.
For the compound `Nc1nc(O)c(Cc2nn3c(Cc4ccccc4)nnc3s2)s1`, the IC50 in assay [1] was 14 µM; in assay [2], over 48 µM; in assay [3], over 120 µM.
With `NNc1nn2c(COc3ccc(Cl)cc3)nnc2s1`, the IC50 in [1] was 15 µM; in [2], over 120 µM; in assay [3], 28 µM.
Turning to `Cc1nnc2sc(S)nn12`, the IC50 came to 6.8 µM in assay [1], 23 µM in assay [2] and 19 µM in [3].
In the same order, the values of `c1ccc(CSc2nn3c(Cc4ccccc4)nnc3s2)cc1` are over 28 µM, 18 µM and 25 µM.
Take `S=c1[nH]c(=S)c2c(Cc3nn4c(Cc5ccccc5)nnc4s3)n[nH]c2[nH]1`: the figures for the IC50 in assay [1], in [2] and in assay [3] were 24 µM, over 48 µM and 14 µM, respectively.
For the compound `Nc1nc(O)c(Cc2nn3c(COc4ccc(Cl)cc4)nnc3s2)s1`, the pGI50 entry in the assay with RPMI8266, with OVCAR-3, in the assay on SF-268, in the assay on CAKI-1, in the assay on HOP-62 and in the assay with HCC 2998 was “inactive” each time. The pGI50 entry with BT-549 and in the assay with SNB-75 was “inactive” each time. Further, the GI50 – broadly, the concentration that inhibits growth by half – with HOP-92 is 97.7 µM; in the assay with HCT-15 (HCT-15, 48 h) it was 0.741 µM; in [4] it was 31.6 µM; in the assay with SR, 49 µM; with ACHN, 35.5 µM; with LOX IMVI, 3.63 µM. The GI50 with UACC-62 (UACC-62, 48 h) is 31.6 µM; with TK-10 (TK-10, 48 h) it was 45.7 µM; in the assay with SF-539 (SF-539, 48 h), 39.8 µM; in the assay on MCF7 [7] (MCF7, 48 h) it was over 100 µM; in the assay with KM12 it was 7.41 µM; in the assay with NCI-H322M it was 11.2 µM. Besides, halving of growth in the assay with A498 (A498, 48 h) (GI50) required 0.0537 µM. In addition, the results for the concentration for half-maximal inhibition (IC50) in assay [1], in assay [2] and in [3] were 0.18 µM, 3 µM and 0.91 µM, respectively. Moreover, in the assay on MCF7 [5], the growth at 10 µM was found to be 0%. Also, the result with HCT-116 [6] was Active.
As for `Cc1nnc2sc(SSc3nn4c(C)nnc4s3)nn12`, the half-inhibitory concentration (IC50) was determined as 23 µM in [1], 11 µM in assay [2] and 6.8 µM in assay [3].
In the case of `CCSc1nn2c(COc3ccc(Cl)cc3)nnc2s1`, the IC50 was 24 µM in [1], over 120 µM in assay [2] and over 48 µM in assay [3].
Turning to `Sc1nn2c(COc3ccc(Cl)cc3)nnc2s1`, the GI50 in the assay with CCRF-CEM is 97.7 µM; in the assay on OVCAR-3 (OVCAR-3, 48 h), 81.3 µM; in the assay on HOP-92 it was 79.4 µM; in assay [4], 87.1 µM; with NCI-H226 (NCI-H226, 48 h) it was 89.1 µM; in the assay with SR, 95.5 µM. In addition, the figures for the GI50 in the assay on BT-549 and with HCT-116 [8] were 79.4 µM and over 100 µM, respectively. The pGI50 entry in the assay with RPMI8266, in the assay with SF-268, in the assay with ACHN, in the assay with LOX IMVI, in the assay with CAKI-1 and with UACC-62 was “inactive” each time. Besides, the pGI50 result in the assay with HOP-62, with HCC 2998, in the assay with TK-10, in the assay with SF-539, in the assay with SNB-75 and with MCF7 [7] was “inactive” in each case. For the same compound, the pGI50 result in the assay with OVCAR-4, with KM12, in the assay with NCI-H322M and in the assay on A498 was “inactive” each time. The results for the IC50 in assay [1] and in assay [3] were 0.4 µM and 0.9 µM, respectively. Also, the growth at 10 µM in the assay with MCF7 [5] worked out at 0%.
Take `Sc1nn2c(Cc3ccccc3)nnc2s1`: the IC50 in [1] is 23 µM; in [2] it was 37 µM; in assay [3], 25 µM.
The like results for `NNc1nn2c(Cc3ccccc3)nnc2s1` were, in that order, over 28 µM, over 48 µM and over 120 µM.
As to `S=c1[nH]c(=S)c2c(Cc3nn4c(COc5ccc(Cl)cc5)nnc4s3)n[nH]c2[nH]1`, the IC50 is 37 µM in assay [1], over 48 µM in [2] and 29 µM in assay [3].
Regarding `Nc1ccc(-c2nn3c(Cc4ccccc4)nnc3s2)cc1`, the IC50 in [1] is over 28 µM; in [2], 14 µM; in [3], over 120 µM.
The like results for `Cc1nnc2sc(Cc3n[nH]c4[nH]c(=S)[nH]c(=S)c34)nn12` were, in that order, 24 µM, 10 µM and over 48 µM.
For the compound `Cc1nnc2sc(NN)nn12`, the 50% inhibitory concentration (IC50) in assay [1] was 11 µM; in assay [2], over 120 µM; in assay [3], 22 µM.
As to `Cc1nnc2sc(-c3ccc(N)cc3)nn12`, the pGI50 entry in the assay with CCRF-CEM, in the assay on RPMI8266, in the assay on OVCAR-3, in the assay on HCT-15, in the assay on NCI-H226 and in the assay with SF-268 was “inactive” in each case. Besides, the pGI50 result in the assay on SR, in the assay on ACHN, in the assay with LOX IMVI, in the assay on CAKI-1, with UACC-62 and with HCC 2998 was “inactive” throughout. Besides, the pGI50 result with SF-539, with MCF7 [7], with OVCAR-4, with NCI-H322M and with A498 was “inactive” each time. For the same compound, the figures for the IC50 in assay [1], in assay [2] and in assay [3] were 0.57 µM, over 120 µM and over 120 µM, respectively. Moreover, the concentration for 50% growth inhibition (GI50) in assay [4] is 89.1 µM; in the assay on HOP-62 (HOP-62, 48 h) it was 87.1 µM; in the assay with BT-549 it was over 100 µM; in the assay with SNB-75 (SNB-75, 48 h), 21.4 µM; with KM12 it was over 100 µM. For the same compound, the growth at 10 µM with MCF7 [5] stood at 119%.
Turning to `Cc1nnc2sc(SCc3ccccc3)nn12`, the IC50 is 16 µM in assay [1], over 120 µM in [2] and over 48 µM in [3].
